Legend:
[1] = Cytotoxicity against mouse RAW264.7 cells assessed as cell viability at 2 to 64 uM after 24 hrs by MTT assay relative to control; format: cell-based; settings: read-out: Activity
Method in brief: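 MTT viability assay. RAW264.7 or HEK293T cells at (1.0−2.0) × 10^5 per well were exposed to a peptide concentration series for 24 h at 37 °C in 5% CO2. MTT was then added at 0.5 mg/mL final for 4 h; formazan was dissolved in DMSO and read at 570 nm. Results average three independent trials.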

[2] = system: Escherichia coli; assay: Antibacterial activity against Escherichia coli ATCC 25922 after 24 hrs; format: functional; settings: ATCC 25922, 24 h
Method in brief: (§1)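 Broth microdilution. Mid-log bacteria in MHB at a final (0.5−1) × 10^5 CFU/mL were mixed with equal volumes of peptide serially diluted in 0.2% BSA. Plates were incubated 24 h at 37 °C and read at A492. MIC is the lowest concentration inhibiting 95% of growth. Each test was repeated at least 3 times.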

[3] = Antibacterial activity against Salmonella pullorum ATCC 7913 after 24 hrs; format: functional, Salmonella enterica subsp. enterica serovar Pullorum; settings: Salmonella enterica, ATCC 7913, 24 h; method in brief: as §1
[4] = system: Staphylococcus aureus; assay: Antibacterial activity against methicillin-resistant Staphylococcus aureus ATCC 4330 after 24 hrs; format: functional; settings: ATCC 4330, 24 h
Method in brief: (§2)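 Modified NCCLS broth microdilution. Mid-log bacteria at (0.5−1) × 10^5 CFU/mL in MHB were mixed 1:1 with peptide serially diluted in 0.2% BSA and incubated 24 h at 37 °C. Absorbance was read at 492 nm; MIC is the lowest concentration inhibiting 95% of growth. At least 3 repeats.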

[5] = system: Staphylococcus epidermidis; assay: Antibacterial activity against Staphylococcus epidermidis ATCC 12228 after 24 hrs; format: functional; settings: ATCC 12228, 24 h; method in brief: as §1
[6] = system: Staphylococcus aureus; assay: Antibacterial activity against Staphylococcus aureus ATCC 25923 after 24 hrs; format: functional; settings: ATCC 25923, 24 h; method in brief: as §2
[7] = system: Staphylococcus aureus; assay: Bactericidal activity against methicillin-resistant Staphylococcus aureus ATCC 4330; format: functional; settings: read-out: MBC99.9
Method in brief: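 Bacteria at (0.5−1) × 10^5 CFU/mL in MHB were exposed to serially diluted peptide (0.2% BSA) for 24 h at 37 °C, then 50 μL aliquots were plated on agar overnight. MBC is the lowest concentration killing >99.9% of cells. At least 3 repeats.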

[8] = system: Staphylococcus aureus; assay: Bactericidal activity against Staphylococcus aureus ATCC 25923; format: functional; settings: read-out: MBC99.9
Method in brief: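 Wells from the 24 h, 37 °C MHB microdilution plates (bacteria at a final (0.5−1) × 10^5 CFU/mL; peptide diluted in 0.2% BSA) were plated on agar and incubated overnight. MBC is the lowest concentration killing >99.9% of cells. Each test was reproduced at least 3 times.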

[9] = system: Candida albicans; assay: Antifungal activity against Candida albicans cgmcc 2.2086 after 48 hrs by broth microdilution method; format: functional; settings: cgmcc 2.2086, 48 h
Method in brief: (§3)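 Modified CLSI M27-A2 broth microdilution. Yeast at (0.5−1) × 10^3 CFU/mL in MOPS-buffered RPMI 1640 was mixed 1:1 with peptide serially diluted in 0.2% BSA and incubated 48 h at 28 °C. Absorbance was read at 492 nm; MIC is the lowest concentration inhibiting 95% of growth. Triplicate, three biological replicates.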

[10] = system: Candida albicans; assay: Antifungal activity against Candida albicans SP3931 after 48 hrs by broth microdilution method; format: functional; settings: SP3931, 48 h; method in brief: as §3
[11] = system: Candida albicans; assay: Antifungal activity against Candida albicans SP3903 after 48 hrs by broth microdilution method; format: functional; settings: SP3903, 48 h; method in brief: as §3
[12] = system: Candida albicans; assay: Antifungal activity against Candida albicans SP3876 after 48 hrs by broth microdilution method; format: functional; settings: SP3876, 48 h; method in brief: as §3
[13] = system: Candida albicans; assay: Antifungal activity against Candida albicans isolated from alveolar fluid after 48 hrs by broth microdilution method; format: functional; method in brief: as §3
[14] = system: Candida albicans; assay: Antifungal activity against fluconazole-resistant Candida albicans 56452 after 48 hrs by broth microdilution method; format: functional; settings: Candida albicans, 56452, 48 h; method in brief: as §3
[15] = system: Candida albicans; assay: Antifungal activity against fluconazole-resistant Candida albicans 17546 after 48 hrs by broth microdilution method; format: functional; settings: Candida albicans, 17546, 48 h; method in brief: as §3
[16] = system: Candida tropicalis; assay: Antifungal activity against Candida tropicalis cgmcc 2.1975 after 48 hrs by broth microdilution method; format: functional; settings: cgmcc 2.1975, 48 h
Method in brief: (§4)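 Modified CLSI M27-A2 broth microdilution. Yeast were suspended in MOPS-buffered RPMI 1640 at a final (0.5−1) × 10^3 CFU/mL and mixed 1:1 with peptide serially diluted in 0.2% BSA. Plates were incubated 48 h at 28 °C and read at A492. MIC is the lowest concentration giving 95% inhibition. Run in triplicate with three biological replicates.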

[17] = system: Pichia kudriavzevii; assay: Antifungal activity against Candida krusei cgmcc 2.1857 after 48 hrs by broth microdilution method; format: functional; settings: cgmcc 2.1857, 48 h; method in brief: as §4
[18] = system: Candida albicans; assay: Fungicidal activity against Candida albicans cgmcc 2.2086 after 96 hrs; format: functional; settings: cgmcc 2.2086, 96 h, read-out: MFC99.9
Method in brief: (§5)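 After the 48 h, 28 °C broth microdilution in MOPS-buffered RPMI 1640 (inoculum (0.5−1) × 10^3 CFU/mL), 50 μL from each well was plated on YM agar for a further 48 h at 28 °C. MFC is the lowest concentration killing at least 99.9% of cells. Triplicate, three biological replicates.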

[19] = system: Candida albicans; assay: Fungicidal activity against Candida albicans SP3931 after 96 hrs; format: functional; settings: SP3931, 96 h, read-out: MFC99.9; method in brief: as §5
[20] = system: Candida albicans; assay: Fungicidal activity against Candida albicans isolated from alveolar fluid after 96 hrs; format: functional; settings: read-out: MFC99.9; method in brief: as §5
[21] = system: Candida albicans; assay: Fungicidal activity against fluconazole-resistant Candida albicans 56452 after 96 hrs; format: functional; settings: Candida albicans, 56452, 96 h; read-out: MFC99.9; method in brief: as §5
[22] = system: Candida albicans; assay: Fungicidal activity against Candida albicans 14936 after 96 hrs; format: functional; settings: Candida albicans, 14936, 96 h; read-out: MFC99.9; method in brief: as §5
[23] = system: Candida tropicalis; assay: Fungicidal activity against Candida tropicalis cgmcc 2.1975 after 96 hrs; format: functional; settings: cgmcc 2.1975, 96 h, read-out: MFC99.9
Method in brief: (§6)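 Wells from the 48 h, 28 °C RPMI 1640/MOPS microdilution plates were plated on YM agar and incubated a further 48 h at 28 °C. MFC is the lowest concentration killing at least 99.9% of cells. Run in triplicate with three biological replicates.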

[24] = system: Pichia kudriavzevii; assay: Fungicidal activity against Candida krusei cgmcc 2.1857 after 96 hrs; format: functional; settings: cgmcc 2.1857, 96 h, read-out: MFC99.9; method in brief: as §6
[25] = system: Escherichia coli; assay: Antibacterial activity against Escherichia coli ATCC 25922 after 18 hrs in presence of KCl by broth dilution method; format: functional; settings: ATCC 25922, 18 h
[26] = system: Escherichia coli; assay: Antibacterial activity against Escherichia coli ATCC 25922 after 18 hrs in presence of NH4Cl by broth dilution method; format: functional; settings: ATCC 25922, 18 h
[27] = system: Escherichia coli; assay: Antibacterial activity against Escherichia coli ATCC 25922 after 18 hrs in presence of MgCl2 by broth dilution method; format: functional; settings: ATCC 25922, 18 h
[28] = system: Escherichia coli; assay: Antibacterial activity against Escherichia coli ATCC 25922 after 18 hrs in presence of ZnCl2 by broth dilution method; format: functional; settings: ATCC 25922, 18 h
[29] = system: Candida albicans; assay: Antifungal activity against Candida albicans cgmcc 2.2086 in presence of MgCl2 by broth dilution method; format: functional
[30] = system: Candida albicans; assay: Antifungal activity against Candida albicans 58288 after 48 hrs by broth microdilution method; format: functional; settings: Candida albicans, 58288, 48 h; method in brief: as §3

Substance | viability at 24 h, up to 64 µM [1] [%] | MIC95 [2] [µM] | MIC95 [3] [µM] | MIC95 [4] [µM] | MIC95 [5] [µM] | MIC95 [6] [µM] | MBC [7] [µM] | MBC [8] [µM] | MIC95 [9] [µM] | MIC95 [10] [µM] | MIC95 [11] [µM] | MIC95 [12] [µM] | MIC95 [13] [µM] | MIC95 [14] [µM] | MIC95 [15] [µM] | MIC95 [16] [µM] | MIC95 [17] [µM] | MFC [18] [µM] | MFC [19] [µM] | MFC [20] [µM] | other results
H-RIRIIIRIR-NH2 | 70 to 80 | 8 | 4 | 4 | 4 | 4 | 4 | 8 | 4 | 4 | 2 | 1 | 4 | 4 | 2 | 2 | 2 | 8 | 8 | 8 | MFC [21]: 4 µM; MFC [22]: 2 µM; MFC [23]: 4 µM; MFC [24]: 4 µM; MIC [25]: 8 µM; MIC [26]: 4 µM; MIC [27]: 8 µM; MIC [28]: 8 µM; MIC [29]: 4 µM; MIC95 [30]: 2 µM
H-RLLRRLRRLLR-NH2 | 70 to 80 | 4 | 8 | 8 | 4 | 8 | 16 | 16 | 8 | 8 | 4 | 4 | 8 | 8 | 8 | 2 | 4 | 16 | 8 | 16 | MFC [21]: 8 µM; MFC [22]: 8 µM; MFC [23]: 4 µM; MFC [24]: 8 µM; MIC [25]: 4 µM; MIC [26]: 4 µM; MIC [27]: 2 µM; MIC [28]: 8 µM; MIC [29]: 32 µM; MIC95 [30]: 4 µM
H-RLRLLLRLR-NH2 | 70 to 80 | 4 | 4 | 4 | 4 | 8 | 4 | 8 | 8 | 8 | 8 | 4 | 8 | 8 | 16 | 2 | 8 | 16 | 16 | 16 | MFC [21]: 8 µM; MFC [22]: 4 µM; MFC [23]: 4 µM; MFC [24]: 8 µM; MIC [25]: 4 µM; MIC [26]: 4 µM; MIC [27]: 4 µM; MIC [28]: 8 µM; MIC [29]: 8 µM; MIC95 [30]: 8 µM
H-RRFRFFFRFRR-NH2 | 70 to 80 | 4 | 2 | 4 | 4 | 8 | 8 | 16 | 4 | 4 | 2 | 4 | 4 | 4 | 2 | 1 | 2 | 16 | 8 | 8 | MFC [21]: 4 µM; MFC [22]: 4 µM; MFC [23]: 2 µM; MFC [24]: 2 µM; MIC [25]: 4 µM; MIC [26]: 4 µM; MIC [27]: 2 µM; MIC [28]: 2 µM; MIC [29]: 4 µM; MIC95 [30]: 2 µM
H-RRIRIIIRIRR-NH2 | > 85 | 4 | 2 | 4 | 4 | 4 | 4 | 8 | 2 | 2 | 1 | 1 | 2 | 1 | 2 | 1 | 2 | 2 | 4 | 4 | MFC [21]: 1 µM; MFC [22]: 2 µM; MFC [23]: 2 µM; MFC [24]: 2 µM; MIC [25]: 4 µM; MIC [26]: 4 µM; MIC [27]: 2 µM; MIC [28]: 4 µM; MIC [29]: 2 µM; MIC95 [30]: 2 µM
